CHRM4 agonist = CHRM4 agonism in calcium assay; P08173; CHO-K1 hM4/Gqi5, Fluo-8 calcium fluorescence; vehicle 0%, full acetylcholine response 100%; activation, % at 3 µM; actives 0.14% (n = 360,000);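 active = activation above the run mean over all test wells plus 3 SD, cut at about 32% in these data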;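 note: peak over basal fluorescence ratio per well then scaled between controls; 0% = DMSO wells and 100% = acetylcholine at EC100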
Target sequence (P08173 whole entry, looked up): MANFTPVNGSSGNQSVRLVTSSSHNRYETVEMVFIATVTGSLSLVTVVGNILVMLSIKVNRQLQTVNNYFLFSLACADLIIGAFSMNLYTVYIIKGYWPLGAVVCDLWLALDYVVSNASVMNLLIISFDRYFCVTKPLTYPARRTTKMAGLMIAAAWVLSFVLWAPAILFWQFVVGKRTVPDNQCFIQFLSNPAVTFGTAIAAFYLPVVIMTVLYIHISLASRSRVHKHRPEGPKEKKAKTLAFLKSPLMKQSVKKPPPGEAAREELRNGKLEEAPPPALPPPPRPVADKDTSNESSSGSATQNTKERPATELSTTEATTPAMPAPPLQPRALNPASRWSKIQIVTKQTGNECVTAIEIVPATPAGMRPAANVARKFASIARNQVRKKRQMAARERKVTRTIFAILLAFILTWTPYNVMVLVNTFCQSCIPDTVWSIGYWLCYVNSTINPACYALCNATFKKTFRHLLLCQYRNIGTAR
M5 PAM = potentiates acetylcholine response at human M5 receptor | actives 0.3% (n = 360,000) | CHO-K1 hM5, Fluo-8 calcium, ACh EC20 PAM; 0% = ACh EC20, 100% = ACh EC100 | P08912 | AID 624038 | activation, % at 3 µM;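 active = activation above the run cutoff, the mean activation of all test compounds plus 3 SD, cut at about 18% in these data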
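Assay system: CHO-K1 hM5 cells. Also added: acetylcholine at EC20 concentration, added after compound. Dosing: 3 µM, single dose. Times: compound preincubation 140 s before EC20 acetylcholine addition. Signal: Fluo-8 calcium fluorescence. Measure: % activation relative to EC20 and EC100 ACh responses. Repeats: singlicate, one well per test compound.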
CHRM4 antagonist = antagonists of human muscarinic M4 receptor (CHRM4); AID 624125; P08173; CHO-hM4 cells, ACh EC80, Fluo-8 calcium fluorescence; actives 0.73% (n = 360,000); inhibition, % at 3 µM;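 active = inhibition above its plate's cutoff, the mean inhibition of sample wells plus 3 SD, cut at about 27% in these data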;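 note: 0% = acetylcholine EC80 with DMSO and 100% = DMSO without agonist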
M5 ag = agonists of human muscarinic M5 receptor (CHRM5) | P08912 | CHO-K1 hM5 cells, Fluo-8 calcium fluorescence; 0% DMSO wells, 100% maximal acetylcholine response | actives 0.19% (n = 360,000) | activation, % at 3 µM;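 active = activation above the run's mean over test compounds plus 3 SD, cut at about 23% in these data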;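 note: signal is peak over basal fluorescence ratio across the kinetic read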
M4 PAM = positive allosteric modulators of human muscarinic M4 receptor. P08173. activation, % at 3 µM. AID 624126. actives 0.4% (n = 360,000). CHO-K1 hM4/Gqi5, Fluo-8 calcium fluorescence, ACh EC20; 0% = ACh EC20, 100% = maximal ACh;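 active = activation above its plate's cutoff, the mean activation of sample wells plus 3 SD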
CHRM5 antagonist = blocks acetylcholine activation of human M5 receptor; actives 0.59% (n = 360,000); inhibition, % at 3 µM; P08912; CHO-hM5 cells, Fluo-8 calcium fluorescence, ACh EC80;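 active = inhibition above a per-plate cutoff, the mean of that plate's test compounds plus 3 SD, cut at about 27% in these data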;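 note: 0% = acetylcholine EC80 with DMSO and 100% = DMSO without agonist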
Starred values were filed as active, the others as inactive; ! = not active in a repeat. Hits are enriched below; roughly 1.8% of the tested compounds scored in any of these assays.

SMILES	CHRM4 agonist	M5 PAM	CHRM4 antagonist	M5 ag	M4 PAM	CHRM5 antagonist
COc1ncc(-c2ccc(N3C(c4ccc([N+](=O)[O-])cc4)=Cc4ccccc4C3CC(C)=O)cc2)cn1 (configuration not stated)	0.4	1.8	7.3	2.3	-3.5	-15.3
O=C(NCc1ccccc1)NC(=O)c1ccc(Cl)cc1	0.5	18.8*	-7.2	-0.3	0.9	-7.6
COc1ccc(/C=C\C(=O)O[C@@H]2C(O)C(O[C@@H]3OC(C)[C@H](O[C@@H]4OCC(O[C@H]5O[C@H](CO)[C@@H](O)C(O)C5O)C(O)C4O)C(O)C3O)[C@H](OC(=O)[C@]34CCC(C)(C)C[C@@H]3C3=CCC5[C@@]6(C)CC(O)C(O[C@@H]7OC(CO)C(O)[C@H](O)[C@H]7O)[C@@](C)(C(=O)O)C6CC[C@@]5(C)[C@]3(CO)CC4)O[C@H]2C)cc1 (some centres not stated)	147.4*	-27.1	79.2*	50.3*	-13.6	48.3*
CCn1c(NC(=O)c2ccccc2F)c(-c2cccs2)c(=O)c2ccccc21	0.4	-8.6	28.6*	7.0	-34.3	1.1
CCO[C@H]1OC(C(=O)NCc2ccccc2)=C[C@@H](c2ccc3c(c2)OCO3)[C@@H]1CCCO	18.6	-4.4	-18.1	24.7*	10.5	3.3
CCCOc1ccc(C(=O)NNC(=S)NC(=O)c2ccccc2)cc1	136.3*	-21.2	26.7*	77.8*	-24.2	25.9
COc1ccc(N2CCN(C(=O)COC(=O)/C=C/c3ccc(OC(F)F)cc3)CC2)cc1	1.0	-1.0	-21.0	3.0	23.1*	0.3
CCCCOc1ccc(C(=O)Nc2cccc(C)n2)cc1	8.5	-4.2	93.8*	0.0	6.2	-0.8
CC1CCN(c2c(NCC3CCC(C(=O)N4CCCCC4)CC3)c(=O)c2=O)CC1 (configuration not stated)	2.4	-12.4	-1.0	-0.8	-9.3	-1.0
CC(O)(C(=O)c1ccccc1)c1ccccc1 (configuration not stated)	0.0	-4.4	6.1	-3.9	21.5	9.0
FC(F)(F)Oc1ccccc1C(c1nnnn1C1CCCC1)N1CCN(C/C=C/c2ccccc2)CC1 (configuration not stated)	-1.2	-22.4	23.1	-7.7	-14.7	64.4*
COc1ccc(NC(=O)N[C@H]2C=C[C@@H](CC(=O)NC3CCC3)O[C@@H]2CO)cc1	2.0	6.6	-13.0	1.3	10.0	-6.5
COC(=O)c1ccccc1N=C(SC)N(C)C	0.5	7.9	-2.1	0.5	4.9	-5.0
CCC(=O)N1CCCC(C(=O)Nc2ccc3cn[nH]c3c2)CC1 (configuration not stated)	0.2	-2.2	7.0	0.0	0.3	2.6
Nc1ccc(S(=O)(=O)c2ccc(N3CCOCC3)c(N)c2)cc1	2.2	-4.5	-6.8	2.5	6.6	-1.4
O=C(NS(=O)(=O)c1ccc2ccc(S(=O)(=O)NCCSc3ccccc3)cc2c1)c1cccc2ccccc12	-0.6	0.6	-3.5	-2.1	6.1	-2.4
Cn1cc([C@]2(O)C(=O)Nc3ccc(OC(F)(F)F)cc32)c2ccccc21	27.8	2.7	-1.2	11.7	11.4	5.5
CS(=O)(=O)c1ccc2nc(NC(=O)Nc3ccc(Cl)c(Cl)c3)sc2c1	2.3	0.2	-12.6	0.2	7.8	-4.5
Cc1ccccc1CN1C(=O)c2ccccc2C1c1nnnn1C(C)C (configuration not stated)	0.5	1.5	-10.0	-3.3	17.0	-1.2
COCCN1Cc2cccc(C(=O)Nc3c(C)cc(C)cc3C)c2C1=O	1.3	37.4*	-1.2	22.0	12.2	-4.1
O=C(CCCCCn1c(=S)[nH]c2cc3c(cc2c1=O)OCO3)N1CCN(C2CCCCC2)CC1	9.5	-15.2	11.8	-5.5	-27.2	30.9*
O=C(NCC1CCCO1)NC1(C(F)(F)F)Oc2ccccc2O1 (configuration not stated)	0.4	34.8*	3.1	-11.9	4.5	-2.4
O=C(Nc1ccc(F)cc1)C(c1ccnc2ccccc12)N1CCN(CC(=O)N2CCCC2)CC1 (configuration not stated)	0.9	3.6	7.2	2.5	3.5	-7.0
O=C(O)C1CCC(=O)N(C2CC2)C1c1ccccc1 (configuration not stated)	0.3	12.0	1.9	2.0	0.4	-8.7
COCCCn1cc(CN2CC(N3CCN(C4CCN(C)CC4)CC3)CS2(=O)=O)nn1 (configuration not stated)	0.3	-1.6	-11.7	-1.3	3.1	-1.0
SMILES	CHRM4 agonist	M5 PAM	CHRM4 antagonist	M5 ag	M4 PAM	CHRM5 antagonist
Cc1cccc(OCCCc2c(C)n[nH]c2C)c1	4.3	3.5	1.5	3.8	7.2	-1.6
CCCCNC(=O)c1nc(C2CCN(S(=O)(=O)c3ccc(C(F)(F)F)cc3)CC2)oc1-c1ccccc1	2.3	3.4	-16.1	0.8	2.1	-4.7
C=CCC(CC=C)(NC(=O)c1ccccc1)c1ccccc1	-1.6	-11.1	5.2	-7.2	-7.5	5.9
CN1CCN(CCCN2c3ccccc3Sc3ccc(C(F)(F)F)cc32)CC1	4.6	-24.3	85.2*!	-10.6	-5.5	8.4
O=C(COC(=O)c1ccccc1NS(=O)(=O)c1ccc(Cl)cc1)NCc1ccccc1	1.8	10.4	-0.3	0.4	21.3*	-10.0
CCNc1nc(NC#N)nc(SCC(=O)OCC)n1	0.1	-4.2	-3.4	-2.7	-2.3	1.2
C[N+]1(CCC(=O)c2ccccc2)CCCCC1	0.5	7.2	4.2	-3.7	-1.6	-8.1
COCCNC(=O)C1(C)CCN(C(=O)c2ccc3ccccc3n2)C1 (configuration not stated)	0.4	-2.8	-1.2	0.7	6.7	6.1
CC1CCC(C(C)C)C(OCC[N+](C)(C)C)C1 (configuration not stated)	1.4	-19.5	98.9*	-7.5	-36.3	99.5*
CCC(Sc1nc2c(cnn2-c2ccc(Cl)cc2)c(=O)[nH]1)C(=O)OC (configuration not stated)	-0.9	0.1	40.5*	-0.9	-12.5	3.4
CC1(C(=O)NS(=O)(=O)C2CC2)CCCN(C(=O)c2cccnc2Oc2ccccc2)C1 (configuration not stated)	0.7	-1.8	14.3	0.8	-3.4	4.9
Cc1cccc(C)c1NC(=O)COC(=O)c1cccc2c1C(=O)c1ccccc1C2=O	3.2	-8.7	4.7	0.9	-6.2	0.8
CS(=O)(=O)N(CC(=O)Nc1ccccc1C(=O)NCc1ccccc1)c1ccc2c(c1)OCCO2	6.9	-9.4	10.2	9.9	-17.5	-6.1
Cc1ccc(NC(=S)NCCc2ccccc2)c(C)c1	-1.1	2.8	7.9	-7.0	-4.2	-1.7
O=C(NCCc1ccccc1)C1Cc2c(-c3ccc(Cl)cc3)ccnc2O1 (configuration not stated)	2.9	-1.5	-15.0	-1.1	-1.8	-1.7
CCSc1nc2cc(S(=O)(=O)N3CCOCC3)ccc2o1	1.0	5.2	-0.2	-2.4	0.0	6.3
CCCCNC(=S)Nc1ccc(C(F)(F)F)cc1	10.5	-28.5	-2.9	0.5	-9.5	34.2*
O=S(=O)(c1ccc(F)cc1)N1CC2CCCN2c2ccc(C(F)(F)F)cc21 (configuration not stated)	-3.0	-4.6	38.6*	-4.4	-17.1	-4.8
O=C(Nc1ccc2c(c1)OCO2)c1csc([C@H]2C[C@H](O)[C@@H](CO)O2)n1	1.3	-1.1	-20.0	1.5	7.5	-3.0
